Laboratory results taken from EPA's CvTdb concentration-time database.

Tests used:
Rat [1] = test: concentration in plasma after dosing; details: 5 min; dosed: Pyridine; 10 mg/kg; iv; Male; F344
Rat [2] = test: concentration in plasma after dosing; details: 5 min; dosed: Pyridine; 10 mg/kg; iv; Male; F344; remark: listed apart in the source
Rat [3] = test: concentration in plasma after dosing; details: dosed: Pyridine, 25 mg/kg, oral, Male, F344
Rat [4] = test: concentration in plasma after dosing; details: 0.25 h; dosed: 2-Hydroxy-4-methoxybenzophenone; 500 mg/kg; oral; Male; F344
Rat [5] = test: concentration in plasma after dosing; details: dosed: 2-Hydroxy-4-methoxybenzophenone, 250 mg/kg, oral, Female, F344
Mouse = test: concentration in plasma after dosing; details: 0.25 h; dosed: 2-Hydroxy-4-methoxybenzophenone; 500 mg/kg; oral; Female; B6C3F1
Rat [6] = test: concentration in plasma after dosing; details: dosed: 2-Hydroxy-4-methoxybenzophenone, 500 mg/kg, oral, Male, F344
Rat [7] = test: concentration in brain after dosing; details: 0.5 h; dosed: alpha-Thujone; 25 mg/kg; oral; Female; Harlan Sprague Dawley
Rat [8] = test: concentration in brain after dosing; details: 2.5 h; dosed: 76231-76-0; 3.0 mg/kg; iv; Female; F344
Rat [9] = test: concentration in brain after dosing; details: 5 min; dosed: alpha-Thujone; 25 mg/kg; oral; Male; Harlan Sprague Dawley
Rat [10] = test: concentration in plasma after dosing; details: 1.5 h; dosed: alpha-Thujone; 25 mg/kg; oral; Male; Harlan Sprague Dawley
Rat [11] = test: concentration in plasma after dosing; details: 10 min; dosed: alpha-Thujone; 50 mg/kg; oral; Female; Harlan Sprague Dawley
Rat [12] = test: concentration in plasma after dosing; details: 5 min; dosed: alpha-Thujone; 25 mg/kg; oral; Male; Harlan Sprague Dawley
Rat [13] = test: concentration in liver after dosing; details: dosed: Perfluorohexane-1-sulphonic acid – potassium salt, 16 mg/kg, oral
Rat [14] = test: concentration in brain after dosing; details: 3 h; dosed: Perfluorohexane-1-sulphonic acid – potassium salt; 16 mg/kg; oral; Female; F344
Rat [15] = test: concentration in liver after dosing; details: 24 h; dosed: Perfluorohexane-1-sulphonic acid – potassium salt; 16 mg/kg; oral; Female; F344
Rat [16] = test: concentration in liver after dosing; details: 48 h; dosed: Perfluorohexane-1-sulphonic acid – potassium salt; 16 mg/kg; oral; Female; Harlan Sprague Dawley
Rat [17] = test: concentration in kidney after dosing; details: 48 h; dosed: Perfluorohexane-1-sulphonic acid – potassium salt; 16 mg/kg; oral; Female; Harlan Sprague Dawley
Rat [18] = test: concentration in plasma after dosing; details: dosed: Perfluorohexane-1-sulphonic acid – potassium salt, 4 mg/kg, oral, Male, F344
Rat [19] = test: concentration in kidney after dosing; details: 192 h; dosed: Perfluorohexane-1-sulphonic acid – potassium salt; 16 mg/kg; oral; Female; Harlan Sprague Dawley
Rat [20] = test: concentration in plasma after dosing; details: dosed: Perfluorohexane-1-sulphonic acid – potassium salt, 4 mg/kg, oral, Male, F344; remark: listed apart in the source
Hamster = test: concentration in plasma after dosing; details: dosed: 2,4-Dichlorophenoxyacetic acid, 8.0 mg/kg, oral, Male, Syrian Golden
In short: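 Sampling and analytical methods are those of each source and frequently went unreported. The concentration-versus-time and amount-versus-time points were compiled from published in vivo toxicokinetic studies and two structured collections. Most were digitised from plot screenshots with WebPlotDigitizer, with others copied from tables, in the reported units.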

Rat [21] = test: concentration in plasma after dosing; details: dosed: 2,4-Dichlorophenoxyacetic acid, 2.0 mg/kg, iv, Male, Sprague-Dawley
Rat [22] = test: concentration in plasma after dosing; details: dosed: Methyleugenol, 37 mg/kg, iv, Female, F344
Rat [23] = test: concentration in plasma after dosing; details: dosed: Methyleugenol, 37 mg/kg, iv, Female, F344; remark: listed apart in the source
Rat [24] = test: concentration in plasma after dosing; details: dosed: Methyleugenol, 37 mg/kg, oral, Female, F344/N
Rat [25] = test: concentration in plasma after dosing; details: dosed: Methyleugenol, 37 mg/kg, oral, Female, F344/N; remark: listed apart in the source
Rat [26] = test: concentration in plasma after dosing; details: dosed: Methyleugenol, 37 mg/kg, iv, Female, F344; remark: listed apart in the source
Rat [27] = test: concentration in plasma after dosing; details: dosed: Methyleugenol, 37 mg/kg, iv, Female, F344; remark: listed apart in the source
Rat [28] = test: concentration in plasma after dosing; details: dosed: Methyleugenol, 37 mg/kg, iv, Male, F344
Rat [29] = test: concentration in plasma after dosing; details: 0.25 h; dosed: Primidone; 30 mg/kg; oral; Female; F344

c1ccncc1 [Pyridine]
Details	concentration in plasma [ng/mL]
Rat [1]	2510
Rat [2]	8970

Rat [3]
Details	concentration in plasma [ng/mL]
4 h	15500
5 min	4220

O=C(c1ccccc1)c1ccc(O)cc1O [2,4-Dihydroxybenzophenone]
Details	concentration in plasma [ng/mL]
Mouse	5480
Rat [4]	713

concentration in plasma [ng/mL]
Details	3 h	10 h	10 min
Rat [5]	148	–	119
Rat [6]	–	107	78.6

CC(C)[C@]12CC(=O)[C@H](C)[C@H]1C2 [alpha-Thujone]
Details	concentration in brain [ng/g]	concentration in plasma [ng/mL]
Rat [7]	987	–
Rat [8]	19.8	–
Rat [9]	589	–
Rat [10]	–	240
Rat [11]	–	835
Rat [12]	–	570

O=S(=O)([O-])C(F)(F)C(F)(F)C(F)(F)C(F)(F)C(F)(F)C(F)(F)F.[K+] [Perfluorohexane-1-sulphonic acid – potassium salt]
concentration in liver [ng/g], Rat [13]
Details	3 h	6 h	12 h	24 h	48 h	96 h	192 h	528 h	1200 h
Female, F344	67800	62400	68600	58000	–	–	47000	27600	–
Female, Harlan Sprague Dawley	49500	49000	33300	26100	14000	6030	1460	–	–
Male, Harlan Sprague Dawley	–	–	–	–	–	–	–	–	14800

Details	concentration in brain [ng/g]	concentration in kidney [ng/g]	concentration in liver [ng/g]
Rat [14]	1090	–	–
Rat [15]	–	–	53400
Rat [16]	–	–	13300
Rat [17]	–	12000	–
Rat [19]	–	1650	–

concentration in plasma [ng/mL]
Details	0.25 h	1 h	6 h	24 h	528 h	864 h
Rat [18]	6180	–	68100	–	13900	–
Rat [20]	–	23200	–	28900	–	9040

O=C(O)COc1ccc(Cl)cc1Cl [2,4-Dichlorophenoxyacetic acid]
concentration in plasma [ng/mL]
Details	0.25 h	0.5 h	0.75 h	1 h	2 h	2.5 h	2.5 min	3 h	5 min
Hamster	4060	1230	–	1030	511	–	2380	–	9420
Rat [21]	15300	6490	6000	–	1910	720	26200	282	–

C=CCc1ccc(OC)c(OC)c1 [Methyleugenol]
Details	concentration in plasma [ng/mL]
Rat [22], 0.25 h	9200
Rat [22], 1.5 h	738
Rat [23], 0.25 h	9760
Rat [23], 1.5 h	576
Rat [24], 2 h	25.2
Rat [24], 2 min	13.3
Rat [25], 5 h	16.9
Rat [25], 5 min	211
Rat [26], 0.5 h	1330
Rat [26], 0.75 h	535
Rat [27], 2 min	43100
Rat [27], 6 h	68
Rat [28], 3 h	226
Rat [28], 5 min	28800

CCC1(c2ccccc2)C(=O)NCNC1=O [Primidone]
Details	concentration in plasma [ng/mL]
Rat [29]	15100
